Calls of active or inactive are those of the source. The calls are words filed in the database; no cut-off is given here.
Columns and labels:
[1] = Inhibition of wild-type Acinetobacter baumannii DNA gyrase supercoiling activity using relaxed pBR322 DNA as substrate by ethidium bromide based agarose gel electrophoresis
Acinetobacter baumannii = assay: Antibacterial activity against fluoroquinolone-resistant Acinetobacter baumannii T6474 by CLSI broth microdilution method; type: functional
[2] = Inhibition of wild-type Acinetobacter baumannii DNA topoisomerase-4 mediated supercoiled pBR322 DNA relaxation by ethidium bromide based agarose gel electrophoresis
[3] = Volume of distribution at steady state in NMRI mouse at 10 mg/kg, iv by LC-MS/MS analysis; type: ADME, organism-based; settings: in vivo, read-out: Vdss
In short: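 Mice received a single dose of 10 mg/kg intravenously, or 120 mg/kg subcutaneously for one compound. Clearance, Vdss, half-life, unbound fraction and dose-normalized AUC were derived from plasma exposure.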

Klebsiella pneumoniae [4] = assay: Antibacterial activity against Klebsiella pneumoniae ATCC 43816 by CLSI broth microdilution method; type: functional
Mus musculus [5] = assay: Dose normalized AUC in NMRI mouse at 10 mg/kg, iv by LC-MS/MS analysis; type: ADME, organism-based; settings: in vivo
[6] = Inhibition of wild-type Pseudomonas aeruginosa DNA gyrase supercoiling activity using relaxed pBR322 DNA as substrate by ethidium bromide based agarose gel electrophoresis
Staphylococcus aureus [7] = assay: Antibacterial activity against methicillin-sensitive Staphylococcus aureus A-1178 infected in cyclophosphamide-induced neutropenic NMRI mouse model assessed as log reduction in colony forming units in thighs at 40 mg/kg, sc treated 2 hrs post infection measured 22 hrs post dose; type: functional
In short: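 Neutropenic mouse thigh model infected with a methicillin-sensitive S. aureus strain, subcutaneous dosing. Thigh CFU measured 24 h post-infection (22 h post-treatment). Net log reduction given against CFU at treatment start.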

[8] = Terminal half-life in NMRI mouse at 10 mg/kg, iv by LC-MS/MS analysis; type: ADME, organism-based; settings: in vivo, read-out: beta t1/2 (converted)
In short: (§1)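 Mice dosed iv at 10 mg/kg or sc at 120 mg/kg. AUC normalized to dose (μg·h/(mL·dose)). Unbound AUC derived using fraction unbound. Clearance, Vdss and terminal half-life also derived.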

Escherichia coli = assay: Antibacterial activity against wild-type Escherichia coli ATCC 25922 by CLSI broth microdilution method; type: functional
Klebsiella pneumoniae [9] = assay: Antibacterial activity against Klebsiella pneumoniae ATCC 43816 infected in cyclophosphamide-induced neutropenic NMRI mouse model assessed as log reduction in colony forming units in thighs at 90 mg/kg, sc treated 2 hrs post infection measured 5.5 hrs post dose; type: functional
In short: (§2)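 Neutropenic murine thigh infection with a K. pneumoniae strain, single subcutaneous dose. Thigh CFU read 7.5 h post-infection (5.5 h after treatment, covering the dosing interval). Net log change computed against CFU at start of treatment.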

Staphylococcus aureus [10] = assay: Antibacterial activity against Staphylococcus aureus ATCC 29213 by CLSI broth microdilution method; type: functional
[11] = Inhibition of wild-type Escherichia coli DNA topoisomerase-4 mediated supercoiled pBR322 DNA relaxation by ethidium bromide based agarose gel electrophoresis
Klebsiella pneumoniae [12] = assay: Antibacterial activity against Klebsiella pneumoniae ATCC 43816 infected in cyclophosphamide-induced neutropenic NMRI mouse model assessed as reduction in colony forming units in thighs at 30 mg/kg, sc treated 2 hrs post infection measured 5.5 hrs post dose; type: functional, organism-based; in short: as §2
Staphylococcus aureus [13] = assay: Antibacterial activity against methicillin/quinolone-resistant Staphylococcus aureus A-1171 infected in cyclophosphamide-induced neutropenic NMRI mouse model assessed as log reduction in colony forming units in thighs at 40 mg/kg, sc treated 2 hrs post infection measured 22 hrs post dose; type: functional
In short: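 Neutropenic murine thigh infection with MRSA. A single subcutaneous dose of 40 mg/kg was given. Thigh CFU were counted 24 h postinfection (22 h post-treatment). The net change in bacterial load is given in log units relative to CFU at the start of treatment.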

[14] = Fraction unbound in NMRI mouse at 10 mg/kg, iv by rapid equilibrium dialysis; type: ADME, organism-based; settings: plasma; in short: as §1
Staphylococcus aureus [15] = assay: Antibacterial activity against methicillin/quinolone-resistant Staphylococcus aureus A-1171 by CLSI broth microdilution method; type: functional
Staphylococcus aureus [16] = assay: Antibacterial activity against methicillin-sensitive Staphylococcus aureus A-1178 by CLSI broth microdilution method; type: functional
Mus musculus [17] = assay: Dose normalized unbound AUC in NMRI mouse at 10 mg/kg, iv by LC-MS/MS analysis; type: ADME, organism-based; settings: in vivo; in short: as §1
[18] = Inhibition of wild-type Pseudomonas aeruginosa DNA topoisomerase-4 mediated supercoiled pBR322 DNA relaxation by ethidium bromide based agarose gel electrophoresis
[19] = Inhibition of wild-type Escherichia coli DNA gyrase supercoiling activity using relaxed pBR322 DNA as substrate by ethidium bromide based agarose gel electrophoresis
Pseudomonas aeruginosa = assay: Antibacterial activity against Pseudomonas aeruginosa ATCC 27853 by CLSI broth microdilution method; type: functional

## COc1ccc2ncc(F)c(CC(N)[C@@H]3CC[C@@H](NCc4ccc5c(n4)NC(=O)CO5)CO3)c2n1 (mixture of isomers)
[1]
  IC50: 125 nM
Acinetobacter baumannii
  MIC: 0.25 µg/mL
[2]
  IC50: 30 nM
[3]
  Vd: 6 L/kg
Klebsiella pneumoniae [4]
  MIC: 0.125 µg/mL
Mus musculus [5]
  AUC/dose: 260 ng·h/mL
[6]
  IC50: 30 nM
Staphylococcus aureus [7]
  Activity: 2 log10CFU
[8]
  half-life: 1.2 h
Escherichia coli
  MIC: 0.25 µg/mL
Klebsiella pneumoniae [9]
  Activity: 1 log10CFU
Staphylococcus aureus [10]
  MIC: 0.03 µg/mL
[11]
  IC50: 30 nM
Klebsiella pneumoniae [12]
  Activity: inactive
Staphylococcus aureus [13]
  Activity: 1 log10CFU
[14]
  fraction unbound: 0.154
Staphylococcus aureus [15]
  MIC: 0.03 µg/mL
Staphylococcus aureus [16]
  MIC: 0.06 µg/mL
Mus musculus [17]
  fAUC/dose: 40 µg·h/mL
[18]
  IC50: 30 nM
[19]
  IC50: 125 nM
Pseudomonas aeruginosa
  MIC: 4 µg/mL

Reference: ChEMBL document CHEMBL4049439, “Synthesis and Characterization of Tetrahydropyran-Based Bacterial Topoisomerase Inhibitors with Antibacterial Activity against Gram-Negative Bacteria” (J Med Chem, 2017)
